# An excerpt weighted towards active compounds, which were near 2.6% of everything screened.
# PolyA inh – yeast polyadenylation inhibition; S. cerevisiae SKY197-pL101 polyadenylation reporter, beta-gal luminescence; efflux-impaired pdr1/pdr3 knockout yeast; score 100 = 6 SD above DMSO; activity score, % at 12 µM; actives 0.02% (n = 300,000);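 active = lowest replicate activity score at least 50, where 100 means six control SD above control mean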;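 also: yeast exposed to compound for 9 h at 30 °C; higher score means more reporter readthrough which indicates perturbed polyadenylation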
# AHR act – human AHR activation | AID 2796 | AHR-responsive luciferase reporter cells, luminescence | actives 2.5% (n = 320,000) | activation, % at 5 µM | P35869; in the data active = activation above about 47%;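 also: 0% = vehicle wells and 100% = reference agonist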
# proCasp3 act – activators of human procaspase-3 | P42574 | recombinant procaspase-3 D3A, Ac-DEVD-pNA absorbance 405 nm | activation, % at 8.5 µM | actives 0.11% (n = 330,000) | AID 463141;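 active = activation above the mean of all tested compounds plus 3 SD, cut at about 21% in these data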;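 also: 0% = DMSO alone and 100% = DMSO wells spiked with extra 5 µM PC-3 D3A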
# Target sequence (P42574 whole entry D9A/D28A/D175A): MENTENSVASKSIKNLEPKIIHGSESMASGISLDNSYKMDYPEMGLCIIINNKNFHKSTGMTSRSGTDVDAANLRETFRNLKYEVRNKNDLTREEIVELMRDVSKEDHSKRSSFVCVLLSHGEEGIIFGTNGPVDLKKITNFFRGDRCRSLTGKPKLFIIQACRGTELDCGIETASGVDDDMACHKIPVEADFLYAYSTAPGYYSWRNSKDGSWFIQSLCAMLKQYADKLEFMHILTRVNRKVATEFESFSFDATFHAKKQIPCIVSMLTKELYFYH
#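 Test system: Procaspase-3 D3A mutant; medium: Zinc-free HEPES/NaCl buffer with 0.01% Triton X-100 at pH 7.4; reagent: DEVD-pNA substrate; doses: one concentration, 8.5 µM nominal, 0.8% DMSO; times: 1 h preincubation plus 2 h reaction at 25 °C; signal: Epi-absorbance at 405 nm of released p-nitroaniline, 0 and 120 min; replicates: singlicate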
# procasp7 counter – counter-screen for procaspase-3 activators: activators of human procaspase-7; P55210; recombinant procaspase-7, Ac-DEVD-pNA absorbance 405 nm; D23A/D198A/D206A triple mutant, cannot self-cleave; scale: DMSO 0, 5 µM enzyme 100; activation, % at 8.5 µM; actives 0.093% (n = 330,000); AID 463210;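 active = percent activation above the screen-wide mean plus 3 SD, cut at about 25% in these data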
# Target sequence (P55210 whole entry D23A/D198A/D206A): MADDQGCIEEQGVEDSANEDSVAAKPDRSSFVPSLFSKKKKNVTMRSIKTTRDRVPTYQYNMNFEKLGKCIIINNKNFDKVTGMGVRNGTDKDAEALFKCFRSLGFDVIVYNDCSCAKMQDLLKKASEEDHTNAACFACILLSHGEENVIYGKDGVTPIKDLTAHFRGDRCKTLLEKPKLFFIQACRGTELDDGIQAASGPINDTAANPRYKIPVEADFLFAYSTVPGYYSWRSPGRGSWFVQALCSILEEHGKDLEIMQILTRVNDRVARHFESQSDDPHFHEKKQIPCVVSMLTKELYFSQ
#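 Replicates: singlicate. Assay system: Procaspase-7 triple mutant (PC-7 D3A). Signal: 405 nm absorbance of p-nitroaniline. Times: 1 h preincubation, 2 h reaction. Buffer or medium: Zinc-free HEPES pH 7.4 with 300 mM NaCl, 0.01% Triton X-100. Also added: DEVD-pNA substrate. Benchmarks: DMSO wells as 0%, DMSO with 5 µM added PC-7 as 100%.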
# AHR act confirm – human AHR activation, confirmation | shares compounds with AHR act | human cells, AHR-responsive luciferase reporter, luminescence | activation, % at 9 µM | actives 87% (n = 2,300) | AID 2845; in the data active = activation above about 49%;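 also: HepG2 hepatoma cells carrying a DRE-driven firefly luciferase reporter; 0% = vehicle wells and 100% = reference agonist wells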
# PXR act counter – PXR activation, counter-screen for AHR activators; shares compounds with AHR act; cell-based PXR reporter, luciferase luminescence; activation, % at 11.6 µM; actives 88% (n = 2,300); in the data active = activation above about 11%;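 also: human hepatoma DPX-2 cells expressing full-length human PXR; 0% = DMSO and 100% = reference agonist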
# * = called active by the depositor; . = not tested or not shown.
SMILES,PolyA inh,AHR act,proCasp3 act,procasp7 counter,AHR act confirm,PXR act counter
COc1ccc(OC)c2nc(-c3cccnc3)ccc12,-2,93*,3,11,143*,22*
Cc1ccc(C(=O)c2sc3c(c2N)c(=O)[nH]c(=O)n3CCc2ccccc2)cc1,-7,86*,-4,4,93*,42*
CCc1ccc(S(=O)(=O)Nc2ccc(-c3ccc4nncn4n3)cc2)s1,2,0,5,2,.,.
Cc1ccc(/C=N/Nc2ccnc3cc(Cl)ccc23)c(C)c1,9,87*,-39,-48,16,16*
Cc1ccc(/C=C(\C#N)c2nn(-c3ccccc3)c(N)c2C#N)cc1,-15,0,-4,6,.,.
O=C(COC(=O)c1ccc(S(=O)(=O)N2CCCCC2)cc1)NCc1ccccc1,.,-2,-1,5,.,.
O=C(CSc1ccc2ccccc2n1)c1ccc2c(c1)OCO2,-32,103*,1,-4,27,24*
O=C(Nc1ccc2c(c1)OCO2)c1ccc(Cl)nc1,3,88*,5,-1,149*,23*
CCOCC(=O)Nc1c(C(=O)Nc2ccc3c(c2)OCO3)oc2ccccc12,-19,102*,-4,12,106*,51*
CCCn1c(NC(=S)Nc2ccccc2)nc2ccccc21,-6,83*,3,-10,75*,11*
O=c1c2ccccc2nc(/C=C/c2cccc([N+](=O)[O-])c2)n1CCCO,9,41,4,20,.,.
Cn1c(=O)n(C)c2cc(NC(=O)c3cccc([N+](=O)[O-])c3)c(Br)cc21,0,101*,1,8,101*,10
O=C(N/N=C/c1c[nH]c2ccccc12)c1cc(-c2cccc3ccccc23)n[nH]1,7,92*,2,-14,18,5
O=C(Nc1ccc2c(c1)OCO2)c1ccc(Br)s1,14,131*,1,-9,93*,25*
COCCNC(=S)N/N=C/c1ccc(-c2ccc([N+](=O)[O-])cc2)o1,-16,128*,-9,-19,89*,11*
CC(=O)N1CC=C2C(C#N)=C(N)C(C#N)(C#N)C(CCc3ccccc3)C2C1 (stereo not given),-19,80*,-22,-9,73*,24*
CC(C)n1cnc2c(Nc3ccc(F)c(Cl)c3)nc(NCCO)nc21,7,93*,7,4,69*,135*
CN1CC(=O)N(CC(=O)Nc2ccc3c(c2)CCC3)C1=O,-12,1,-8,6,.,.
N#Cc1ccc(-c2ccc(C3Nc4ccccc4C(=O)N3O)o2)cc1 (stereo not given),.,-1,-14,-32,.,.
Cc1ccc(-n2cc(C(=O)c3ccc(N4CCN(C)CC4)cc3)nn2)cc1Cl,-6,90*,-9,-11,1,15*
COc1ccc(Cc2nnc(NC(=O)c3cc(OC)cc(OC)c3)s2)cc1,-9,82*,-5,8,76*,12*
CCn1c(SCC(=O)NCCc2ccccc2)nc2c([nH]c3ccccc32)c1=O,4,109*,-7,15,86*,168*
CC(C)(C)c1ccc(OCc2ccc(C(=O)NN)o2)cc1,8,26,3,6,.,.
CSc1cccc(NC(=O)c2c(Cl)cnn2C)c1,-1,8,6,3,.,.
O=C(NCc1ccco1)/C(=C\c1ccc(F)cc1)NC(=O)c1ccco1,-13,2,-15,-13,.,.
SMILES,PolyA inh,AHR act,proCasp3 act,procasp7 counter,AHR act confirm,PXR act counter
O=C(N/N=C/c1ccc([N+](=O)[O-])o1)c1cc2ccccc2o1,1,10,0,8,.,.
Cc1occc1C(=O)N/N=C/c1c[nH]c2ccccc12,5,123*,-2,-17,112*,23*
NC(=O)c1c(NC(=O)COC(=O)c2ccc(O)c(Cl)c2)sc2c1CCCC2,.,8,-12,-9,.,.
Cc1cccc(NC(=O)c2cccc(S(=O)(=O)N3CCc4ccccc4C3)c2)n1,20,11,-4,2,.,.
COc1ccc(C)cc1NC(=O)C(OC(=O)c1cnccn1)c1ccccc1 (stereo not given),0,32,4,7,.,.
COc1cc(C(=O)NCc2ncccc2C)ccc1OC1CCN(C(C)=O)CC1,15,-2,-2,3,.,.
Cc1c(NS(=O)(=O)c2cc(C(=O)NCc3ccco3)cc(Cl)c2Cl)c(=O)n(-c2ccccc2)n1C,12,97*,-14,-13,102*,201*
COc1ccc(OC)c(/C=N/N(C)c2ccccc2)c1,-16,-3,4,-4,.,.
COc1cc(C2Nc3ccccc3C(=O)N2c2ccc(Cl)cc2)c(Cl)cc1OCC(=O)O (stereo not given),-6,116*,8,11,89*,15*
O=C(COC(=O)c1cc(S(=O)(=O)N2CCCC2)ccc1O)Nc1ccc(F)cc1F,.,1,14,0,.,.
Cc1cc2nc(C)n3c4ccccc4nc3n2n1,-15,85*,-1,1,127*,13*
COc1ccc(OC)c2sc(NC(=O)CCS(=O)(=O)c3ccccc3)nc12,-7,115*,-8,0,63*,24*
CCCC(=O)Nc1cc(-c2nc3ncccc3o2)ccc1C,6,17,2,-2,.,.
CCc1nc(N=C(N)N)nc2ccccc12,-10,14,3,12,.,.
COc1ccc(S(=O)(=O)N2CCC(C(=O)NCc3cccs3)CC2)cc1,-8,-1,4,4,.,.
CCn1ncc(Br)c1C(=O)Nc1ccc(Cl)cn1,-21,105*,-1,-9,115*,45*
CC1CCCN(C(=O)c2cc3c(-c4ccc(Cl)cc4)nn(C)c3s2)C1 (stereo not given),6,82*,-3,-15,80*,23*
Cc1ccc(OCCN2CCN(C(=O)CCC(=O)Nc3nnc(CC(C)C)s3)CC2)cc1,-23,1,-8,-3,.,.
CCCn1c(-c2cccs2)nc2nc3ccccc3nc21,-12,100*,1,2,147*,37*
Cc1ccc(NC(=O)c2oc3ccccc3c2NC(=O)C2CC2)cc1,4,122*,4,2,65*,32*
O=c1c2ccccc2[nH]c(=S)n1CCc1ccccc1,-23,121*,10,-6,159*,38*
CCCCCCC(=O)Nc1c(O)c2ccccc2[nH]c1=O,10,4,-10,-23,.,.
Fc1ccc(-n2nnc(-c3cccnc3Cl)n2)cc1,1,79*,3,4,69*,19*
Cc1cc(C)nc(N/N=C/c2cccc3ccccc23)n1,-4,89*,5,-2,32,34*
CC(=O)Nc1ccc(S(=O)(=O)N2CCCC(C(=O)N3CCN(c4ccccc4)CC3)C2)cc1 (stereo not given),-1,0,9,4,.,.
O=C1C=C(c2ccc(Br)c3ccccc23)C[C@@H](c2ccc3c(c2)OCO3)C1,.,89*,-2,6,95*,32*
CC1(c2ccc3c(c2)OCCCO3)NC(=O)N(CC(=O)Nc2cccc(C#N)c2)C1=O (stereo not given),.,1,4,-1,.,.
